Results as given in ChEMBL document CHEMBL1154208, “Antispasmodic effects and structure-activity relationships of labdane diterpenoids from Marrubium globosum ssp. libanoticum” (2009).
Active and inactive are the calls of the source. The calls are words filed in the database; no cut-off is given here.

Tested on: Ileum
Test: Antispasmodic activity in mouse distal ileum assessed as inhibition of acetylcholine-induced contractions after 20 mins
Type: functional, tissue-based
Conditions: not given
Method in brief: (§1)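 Isolated mouse ileum segments. Contractions evoked by acetylcholine (10^-6 M) at 20 min intervals; after at least three stable control contractions, responses repeated with noncumulative increasing compound concentrations added 20 min before the stimulus, after tissue washing. Mean ± SEM of 6-8 experiments; concentration-response curves fitted by nonlinear regression.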

SMILES | inhibition
CCO[C@@H]1O[C@@H]2O[C@]3(CC[C@]2(O)[C@H]1O)[C@H](C)C[C@H]1OC(=O)[C@@]2(C)CCC[C@@]3(C)[C@@H]12 (relative stereo) | Dose-dependent effect

Tested on: Ileum
Test: Antispasmodic activity in mouse distal ileum assessed as inhibition of acetylcholine-induced contractions at 100 ug/ml after 20 mins
Type: functional
Conditions: not given
Method in brief: as §1

SMILES | inhibition
C[C@@H]1C[C@H]2OC(=O)[C@@]3(C)CCC[C@@](C)([C@@H]23)[C@@]1(O)CCCC(=O)O | Active
C[C@@H]1C[C@H]2OC(=O)[C@@]3(C)CCC[C@@](C)([C@@H]23)[C@@]12CC[C@@]1(CO[C@@H](O)C1)O2 | inactive
C[C@@H]1C[C@H]2OC(=O)[C@@]3(C)CCC[C@@](C)([C@@H]23)[C@@]12CC[C@@]1(CO[C@H](O)C1)O2 | inactive
C[C@@H]1C[C@H]2OC(=O)[C@@]3(C)CCC[C@@](C)([C@@H]23)[C@@]12CC[C@]1(COC(=O)C1)O2 | Active
C[C@@H]1C[C@@H](O)[C@H]2C(C)(C)CCC[C@]2(C)[C@@]1(O)CCC1=CC(=O)OC1 | inactive
C[C@@H]1C[C@H]2OC(=O)[C@@]3(C)CCC[C@@](C)([C@@H]23)[C@@]12CC[C@]1(CO[C@H](O)C1)O2 | Active
C[C@@H]1C[C@H]2OC(=O)[C@@]3(C)CCC[C@@](C)([C@@H]23)[C@@]12CC[C@]1(CO[C@@H](O)C1)O2 | Active
C[C@@H]1C[C@H]2OC(=O)[C@@]3(C)CCC[C@@](C)([C@@H]23)[C@@]12CC[C@@]1(COC(=O)C1)O2 | Active
C[C@@H]1C[C@H]2OC(=O)[C@@]3(C)CCC[C@@](C)([C@@H]23)[C@@]1(O)CCC1=CC(=O)OC1 | inactive

Same assay, conditions: read-out: INH

SMILES | inhibition at 100 µg/mL
C[C@@H]1C[C@H]2OC(=O)[C@@]3(C)CCC[C@@](C)([C@@H]23)[C@@]12CCCC(=O)O2 [MARRULACTONE] | < 50%
C[C@@H]1C[C@H]2OC(=O)[C@@]3(C)CCC[C@@](C)([C@@H]23)[C@@]12CCC(=O)O2 | < 50%
